# MBD2 DNA inh: inhibitors of human MBD2 binding to methylated oligonucleotide; Q9UBB5; inhibition, % at 4.4 µM; TR-FRET; actives 0.31% (n = 370,000); in the data active = inhibition above about 13%
# SIAE inh: inhibitors of human sialic acid acetylesterase SIAE. actives 0.69% (n = 370,000). SIAE FP-Rh probe binding, fluorescence polarization. Q9HAT2. inhibition, % at 9.66 µM. AID 1053197;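 active = inhibition above a cutoff: mean of compounds within the control limits plus 3 SD of those, cut at about 17% in these data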
# PRMT1 inh: PRMT1 (human) inhibition, primary screen; Q99873; recombinant PRMT1, activity-based probe fluorescence polarization; inhibition, % at 2.79 µM; actives 1.3% (n = 370,000);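 active = inhibition above about 21% made by adding two undisclosed values, limit read from the data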
# UHRF1 binding: UHRF1 methyl-DNA binding inhibition; Q96T88; UHRF1 binding to methylated oligo, TR-FRET; inhibition, % at 4.4 µM; actives 0.75% (n = 370,000); AID 687016; in the data active = inhibition above about 21%;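 also: UHRF1 SRA domain binding a hemimethylated CpG hairpin DNA probe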
# Target sequence (Q96T88 whole entry, looked up, the tested form may be a part): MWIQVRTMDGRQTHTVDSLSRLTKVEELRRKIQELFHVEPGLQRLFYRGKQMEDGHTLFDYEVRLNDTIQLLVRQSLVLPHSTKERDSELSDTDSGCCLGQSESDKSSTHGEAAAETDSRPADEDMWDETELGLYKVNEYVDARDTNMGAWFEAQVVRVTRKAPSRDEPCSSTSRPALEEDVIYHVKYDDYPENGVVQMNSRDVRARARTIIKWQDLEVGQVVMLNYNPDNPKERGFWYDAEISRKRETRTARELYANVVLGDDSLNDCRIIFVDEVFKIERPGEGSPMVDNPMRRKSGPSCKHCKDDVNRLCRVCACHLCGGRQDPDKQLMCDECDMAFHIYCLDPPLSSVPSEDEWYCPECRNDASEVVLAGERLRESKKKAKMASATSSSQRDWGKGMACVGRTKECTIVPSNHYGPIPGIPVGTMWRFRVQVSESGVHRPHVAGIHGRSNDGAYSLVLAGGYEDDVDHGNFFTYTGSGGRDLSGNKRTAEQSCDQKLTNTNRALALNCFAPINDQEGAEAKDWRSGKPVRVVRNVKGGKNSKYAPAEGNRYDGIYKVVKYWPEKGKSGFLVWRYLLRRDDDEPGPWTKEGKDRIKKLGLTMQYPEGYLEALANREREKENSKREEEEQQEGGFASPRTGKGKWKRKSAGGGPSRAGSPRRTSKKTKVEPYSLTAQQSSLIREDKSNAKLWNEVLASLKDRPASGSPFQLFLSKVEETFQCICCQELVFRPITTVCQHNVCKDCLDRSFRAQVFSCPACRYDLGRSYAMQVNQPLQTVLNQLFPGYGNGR
# TDP2 absorb: blocks human TDP2 phosphodiesterase activity; actives 0.34% (n = 370,000); O95551; inhibition, % at 12.8 µM; AID 720702; recombinant TDP2, T5PNP hydrolysis, p-nitrophenol absorbance 415 nm;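 active = inhibition above the mean of all tested compounds plus 3 SD, set per campaign, cut at about 25% in these data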
#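 Assay system: recombinant human TDP2 / Reagent: T5PNP substrate at 5 mM, a TopII-DNA adduct mimic / Measured by: epi absorbance from released p-nitrophenol / Evaluation: % inhibition relative to enzyme-containing and enzyme-free wells / Control set: enzyme-free and DMSO wells / Replicates: each compound tested once, singlicate / Schedule: enzyme reaction with compound for 2 h at 37 °C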
# LEDGF integ inh: blocks HIV-1 LEDGF/p75-dependent DNA integration; TR-FRET IN-LEDGF/p75 DNA integration, Eu/Cy5; inhibition, % at 3.7 µM; actives 0.64% (n = 370,000); AID 743269;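 active = inhibition above the screen-wide mean plus 3 SD, cut at about 13% in these data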;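 also: signal is the Cy5 over europium emission ratio at 671 and 618 nm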
# PRMT1 confirm: confirmation of human PRMT1 inhibitors | AID 687036 | actives 42% (n = 3,300) | shares compounds with PRMT1 inh | recombinant His-PRMT1, activity-based probe fluorescence polarization | inhibition, % at 2.79 µM;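 active = mean inhibition across replicates above the hit cutoff derived for the earlier primary screen, cut at about 22% in these data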
# Hits are given with their value; – = inactive; · = no result given. Rows were chosen to be rich in hits. Some 3.3% of all compounds tested hit in one or more screens of this group.
SMILES,MBD2 DNA inh,SIAE inh,PRMT1 inh,UHRF1 binding,TDP2 absorb,LEDGF integ inh,PRMT1 confirm
COc1ccc(NC2CC(=O)N(c3ccccc3)C2=O)cc1 (stereo not given),–,–,–,–,–,–,·
CCOC(=O)[C@@]12CN(C(=O)OC(C)(C)C)CC=C1N(Cc1ccc(OC)cc1)C(=O)[C@H]2CC(=O)N1CCN(C(=O)c2ccco2)CC1,–,–,–,–,–,–,·
O=S(c1ccccc1O)S(=O)c1ccccc1O (stereo not given),–,–,88,–,–,–,95
CC(C)N1CCCCC(NC(=O)Cc2ccccc2)C1=O (stereo not given),–,–,–,–,–,–,·
CCOCC(=O)NC(=O)N1C[C@H]2CON(C)[C@H]2C[C@H]1c1ccc(OC)cc1,–,–,–,–,–,–,·
CCOC(=O)C(Sc1nn(C)c(=S)s1)C(C)=O (stereo not given),–,–,36,–,–,–,–
CCC(C)N(C(=O)CCC(=O)Nc1cc(C)on1)C(C(=O)NC(C)(C)C)c1ccccc1Cl (stereo not given),–,–,–,–,–,–,·
CCc1c(C(=O)C(C)O)c2n3c1CCC[C@@H]3CC2 (stereo not given in full),–,–,–,–,–,–,·
O=C(COC(=O)c1cc(Br)ccc1O)Nc1cc(S(=O)(=O)N2CCCC2)ccc1Cl,–,–,45,–,–,–,22
COC(=O)C1=C(Nc2ccccc2NC(=O)c2ccccc2C(=O)O)CSC1,–,–,26,–,–,–,–
Oc1c(C=Nc2ccccc2)sc2ccccc12,–,–,58.6,–,–,–,31.8
N#Cc1ccc(OCC(=O)OCC(=O)Nc2cc(C(F)(F)F)ccc2N2CCOCC2)cc1,–,–,–,–,–,–,·
COc1cccc(C(=O)N[C@H](C(=O)N2CCC[C@H]2C(=O)NC2CCCC2)C2CCCCC2)c1,–,–,–,–,–,–,·
COc1ccc(S(=O)(=O)Nc2cc(Sc3ncn[nH]3)c(O)c3ccccc23)cc1,–,–,95.9,–,64.9,45.1,86.9
O=C(CSC1=NS(=O)(=O)c2cc(F)ccc2N1)Nc1ccccc1,–,–,–,–,–,–,·
COc1ccc(N2C(=O)CC(NCc3ccc(F)cc3)C2=O)cc1 (stereo not given),–,–,66,–,–,–,–
C=CCN1C(=O)[C@@H](CC(=O)NCCCC)[C@]2(C(=O)OCC)CCCCC/C=C/12,–,–,–,–,–,–,·
Cc1ccc2nc(-c3ccc(NC(=O)CSc4nnc(-c5ccccc5)n4Cc4ccco4)cc3)sc2c1,–,–,25,–,–,–,–
Nc1c(S(=O)(=O)c2ccccc2)c2nc3ccccc3nc2n1Cc1ccco1,–,–,33,–,–,–,–
COc1ccc(C(CCOC(=O)Oc2ccccc2)c2cc(OC)c(OC)c(OC)c2)cc1 (stereo not given),–,–,–,–,–,–,·
O=C(C1=C(O)C(=O)N(c2nccs2)C1c1ccccc1)c1cc2ccccc2o1 (stereo not given),–,–,92,–,–,–,132
CN(CCC#N)c1ccc(/C=C(\C#N)c2ccccn2)cc1,–,–,193.8,–,–,–,–
CCN1CCN(C(=S)c2ccc(O)cc2)CC1,–,–,80.9,–,–,–,52.5
CC(C)C(OC(=O)CN1C(=O)COc2ccccc21)C(=O)NC1CCCC1 (stereo not given),–,–,–,–,–,–,·
CN1CCN(C(=S)c2ccc(N(C)C)cc2)CC1,–,–,42.7,–,–,–,43.4
SMILES,MBD2 DNA inh,SIAE inh,PRMT1 inh,UHRF1 binding,TDP2 absorb,LEDGF integ inh,PRMT1 confirm
Cc1ccc(S(=O)(=O)c2c(N)n(Cc3ccco3)c3nc4ccccc4nc23)cc1C,–,–,28,–,–,–,–
COc1ccc(C(=O)CSc2nnc(-c3ccccn3)n2-c2ccccc2)cc1,–,–,–,–,–,–,·
CCN(CC)c1ccc(/C=C2/SC(=O)N(C(C)C)C2=O)o1,–,–,27.0,–,–,–,–
CC12CCC(C(=O)N(CSC(=S)N/N=C\c3ccccc3O)C1=O)C2(C)C (stereo not given),–,–,24.8,–,–,–,–
O=C(OCC(=O)N1N=C(c2ccc(Cl)cc2)CC1c1ccco1)c1cncc(Br)c1 (stereo not given),–,–,33.6,–,–,–,–
CN1CCN(C(=S)c2ccc([N+](=O)[O-])cc2)CC1,–,–,36.0,–,–,–,44.6
Nc1cc(=O)[nH]c(SCc2nnnn2-c2ccc(Cl)cc2)n1,–,–,–,–,–,–,·
CCN1C(=O)[C@H]2[C@H]3CN=C(SCC(=O)c4ccccc4)N3[C@@](CC)(C(=O)OC)[C@H]2C1=O,–,–,69.0,–,–,–,44.4
O=C(OCC(=O)N1N=C(c2ccc(Cl)cc2)CC1c1ccco1)c1ccco1 (stereo not given),–,–,–,–,–,–,·
CN(c1ccccc1)S(=O)(=O)c1ccc(NC(=O)c2nc(S(C)(=O)=O)ncc2Cl)cc1,–,–,40.0,–,–,–,48.5
N#CC(C(=O)O)=C1CCCC1,–,–,–,–,–,–,·
N#CC(Sc1ccccn1)c1ccc(Cl)cc1 (stereo not given),–,–,46.2,–,–,–,35.4
CCn1c(SCC(=O)NCC2CCCO2)nc2c(c1=O)SC(C)C2 (stereo not given),–,–,–,–,–,–,·
CC(=O)c1ccc(N=Nc2ccc(C)cc2)cc1,–,–,–,–,–,–,·
O=C(NC1CCCCN(Cc2cccc(C(F)(F)F)c2)C1=O)c1ccc(COc2ccccc2)cc1 (stereo not given),–,–,–,–,–,–,·
CCCNC(=O)Cn1sc2nc(C)cc(C)c2c1=O,–,–,93.3,–,–,–,94.3
Cc1cccn2c(=O)c(/C=C(\C#N)S(=O)(=O)c3ccccc3)c(N3CCC(C(N)=O)CC3)nc12,–,–,–,–,–,–,·
Cc1ccc(CNCc2cccnc2)cc1,–,–,–,–,–,–,·
CN1CCN(C(=S)c2ccc(Br)cc2)CC1,–,–,41.3,–,–,–,44.0
COc1cc(/C=C(\C#N)C(N)=O)ccc1OCc1c(C)no[n+]1[O-],–,–,–,–,–,–,·
O=C(Nc1ccccc1C(=O)NC(Cc1c[nH]c2ccccc12)C(=O)O)c1ccccc1 (stereo not given),–,–,–,–,–,–,·
O=C(COC(=O)c1ccc2ncsc2c1)Nc1cccc(Cl)c1,–,–,33,–,–,–,–
O=C(Cc1ccccc1)Nc1cccc(N2C(=O)C=CC2=O)c1,–,–,96.3,–,–,–,94.8
CCc1cc2c(=O)n(Cc3ccco3)c(SCC(=O)N3CCCc4ccccc43)nc2s1,–,–,46.4,–,–,–,–
CC(C)n1cc(/C=C/c2cc[n+](C)cc2)c2ccccc21,–,–,30.6,–,–,–,–
Cc1sc2ncnc(Sc3ccccc3C(=O)Nc3ccc(Br)cc3)c2c1C,–,–,35.0,–,–,–,23.0
